Where no end group is shown, it is not given here.
Key:
H-2 Db = H-2 Db (Mus musculus, UniProt P01899); assay: MHC peptide binding competition assay, purified H-2 Db
Summary of the method: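 Peptides radiolabelled by chloramine T; 1–10 nM label co-incubated at room temperature for 2 d with 1 μM to 1 nM purified H-2 Db, 1–3 μM human β2-microglobulin and protease inhibitors. Complexes captured on 28-14-8s Ab-coated plates; bound cpm counted. Test peptide at six concentrations over a 100,000-fold range, ≥3 independent assays; IC50 = concentration giving 50% inhibition of label binding.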

H-2 Kb = H-2 Kb (Mus musculus, UniProt P01901); assay: MHC peptide binding competition assay, purified H-2 Kb
Sequence of H-2 Kb (P01901 22-369): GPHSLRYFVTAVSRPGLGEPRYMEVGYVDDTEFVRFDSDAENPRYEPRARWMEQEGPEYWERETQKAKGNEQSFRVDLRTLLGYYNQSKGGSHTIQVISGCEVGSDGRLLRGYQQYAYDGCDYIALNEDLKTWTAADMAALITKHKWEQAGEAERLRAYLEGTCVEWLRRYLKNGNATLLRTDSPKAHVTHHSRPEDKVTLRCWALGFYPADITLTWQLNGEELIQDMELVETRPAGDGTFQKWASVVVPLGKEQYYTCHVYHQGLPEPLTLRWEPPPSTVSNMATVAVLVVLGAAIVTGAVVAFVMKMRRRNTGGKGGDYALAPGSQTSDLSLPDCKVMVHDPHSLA
Sequence of H-2 Kb (P61769 21-119 partner): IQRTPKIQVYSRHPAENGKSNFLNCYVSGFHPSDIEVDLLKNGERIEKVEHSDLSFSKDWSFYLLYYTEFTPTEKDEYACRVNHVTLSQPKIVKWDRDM

Sequence of H-2 Db (P01899 25-362): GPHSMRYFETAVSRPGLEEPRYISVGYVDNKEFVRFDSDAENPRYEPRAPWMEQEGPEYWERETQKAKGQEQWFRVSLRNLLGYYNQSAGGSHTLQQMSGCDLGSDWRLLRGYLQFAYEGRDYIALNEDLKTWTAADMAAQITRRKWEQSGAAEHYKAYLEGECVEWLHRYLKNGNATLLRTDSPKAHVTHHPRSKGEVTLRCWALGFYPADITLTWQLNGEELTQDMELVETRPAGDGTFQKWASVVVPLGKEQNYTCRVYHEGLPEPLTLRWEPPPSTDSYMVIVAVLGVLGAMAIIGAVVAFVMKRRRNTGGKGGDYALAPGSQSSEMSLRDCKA
Sequence of H-2 Db (P61769 21-119, further chain): as the sequence (P61769 21-119 partner) above

AAIENYVRF [AAIENYVRF]
IC50 (H-2 Db): 38 nM

AVCINNTFL [AVCINNTFL]
IC50 (H-2 Db): 450 nM

FAFVNAAHA [FAFVNAAHA]
IC50 (H-2 Db): 4.9 nM

FGLLNYALV [FGLLNYALV]
IC50 (H-2 Db): 1 nM

FLPRLGTEL [FLPRLGTEL]
IC50 (H-2 Db): 3050 nM

GAINFINL [GAINFINL]
IC50 (H-2 Kb): 6.2 nM

GAMRAVVPI [GAMRAVVPI]
IC50 (H-2 Db): 499 nM

INNTFLHL [INNTFLHL]
IC50 (H-2 Kb): 2 nM

LAVVLWSLL [LAVVLWSLL]
IC50 (H-2 Db): 2780 nM

LGYAYINS [LGYAYINS]
IC50 (H-2 Kb): 10 nM

QTFDFGRL [QTFDFGRL]
IC50 (H-2 Kb): 2.1 nM

SARMLGDVM [SARMLGDVM]
IC50 (H-2 Db): 9210 nM

SFYRFLFA [SFYRFLFA]
IC50 (H-2 Kb): 64 nM

WMKMNQTLL [WMKMNQTLL]
IC50 (H-2 Db): 131 nM

YQPLLSNTL [YQPLLSNTL]
IC50 (H-2 Db): 5150 nM

YRFLFAFL [YRFLFAFL]
IC50 (H-2 Kb): 5.4 nM

YSVENVGLL [YSVENVGLL]
IC50 (H-2 Db): 1.9 nM

Source: publication PMC3308013 (Journal of Immunology (Baltimore, Md. : 1950), 2011)
